Broadly, the EC50 is the concentration at which the effect is half-maximal.

Structures are written as SMILES. Calls of active or inactive are those of the source.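 How the source made its calls: active means mean EC50 at or below 20 µM; inactive means the rest.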 A value given as a limit tells only on which side of the number the result lay.

This is an account of results in PubChem BioAssay AID540305 (Sanford-Burnham Center for Chemical Genomics, 2011).

The assay addresses CHO-XBP1 luciferase reporter, IRE1-XBP1 activation, luminescence. The experiment in a line: XBP1 luciferase reporter activation – CHO-XBP1 cells, luminescence, counter-screen for UPR apoptotic arm activator project, SAR follow-up (AID 540305). A digest of the protocol: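 System: CHO-XBP1 cells stably carrying IRE1-XBP1 luciferase reporter / Buffer or medium: F12 medium with 10% fetal bovine serum / Incubation: overnight plating, 6 h compound treatment at 37 °C / Measured by: luciferase luminescence using Steady-Glo reagent / Control set: tunicamycin 10 µg/mL as positive control, DMSO alone as negative control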
For orientation: A reporter such as luciferase makes a cellular process visible.
In the case of `O=C(Nc1ccc(C(=O)N2CCOCC2)cc1)c1ccco1`, the EC50 is > 80 µM (inactive).

Turning to `O=C(Nc1nc2ccccc2s1)c1ccncc1`, the EC50 is > 80 µM (inactive). The result for `CC1CCN(S(=O)(=O)c2ccc(NC(=O)c3ccc([N+](=O)[O-])o3)cc2)CC1` reads > 80 µM (inactive); that for `O=C(Nc1cccc(S(=O)(=O)N2CCOCC2)c1)c1ccco1`, > 80 µM (inactive); that for `O=C(Nc1ccc(S(=O)(=O)N2CCOCC2)cc1)c1ccc([N+](=O)[O-])o1`, > 80 µM (inactive). For `O=C(Nc1ccc(S(=O)(=O)c2ccccc2)cc1)c1ccc([N+](=O)[O-])o1` the value was > 80 µM (inactive); for `O=C(Nc1ccc(S(=O)(=O)N2CCCC2)cc1)c1ccc([N+](=O)[O-])o1`, > 80 µM (inactive). The result for `Cc1ccc(C(=O)Nc2ccc(S(=O)(=O)N3CCOCC3)cc2)o1` reads > 80 µM (inactive). For the compound `Cc1cc(C)c2nc(NC(=O)c3ccccn3)sc2c1`, the EC50 was > 80 µM (inactive).

For the compound `O=C(Nc1ccc(S(=O)(=O)N2CCNCC2)cc1)c1ccc([N+](=O)[O-])o1`, the EC50 is > 80 µM (inactive). For `O=C(Nc1ccc(S(=O)(=O)N2CCOCC2)cc1)c1ccc([N+](=O)[O-])s1` the value was > 80 µM (inactive); for `O=C(Nc1ccc(S(=O)(=O)N2CCOCC2)cc1)c1cccs1`, > 80 µM (inactive); for `Fc1cc(F)c2nc(NCc3ccccn3)sc2c1`, > 80 µM (inactive).

`O=C(Nc1ccc(S(=O)(=O)N2CCCCC2)cc1)c1ccc([N+](=O)[O-])o1`: the EC50 is > 80 µM (inactive). The result for `CC1(C)CCN(S(=O)(=O)c2ccc(NC(=O)c3ccc([N+](=O)[O-])o3)cc2)CC1` reads > 80 µM (inactive); that for `CC1CN(S(=O)(=O)c2ccc(NC(=O)c3ccco3)cc2)CC(C)O1` (stereo unspecified), > 80 µM (inactive). For `O=C(Nc1ccc(S(=O)(=O)N2CCOCC2)cc1)c1ccco1` the value was > 80 µM (inactive). In the case of `O=C(Nc1ccc(S(=O)(=O)N2CCOCC2)cc1)c1ccc(Br)o1`, the EC50 was > 80 µM (inactive). The result for `O=C(Nc1nc2ccccc2s1)c1ccccn1` reads > 80 µM (inactive); that for `O=C(Nc1nc2c(F)cc(F)cc2s1)c1ccccc1`, > 80 µM (inactive); that for `O=C(Nc1nc2ccc(F)cc2s1)c1ccccn1`, > 80 µM (inactive). The result for `O=C(Nc1ccc(S(=O)(=O)N2CCOCC2)cc1)c1ccccc1` reads > 80 µM (inactive); that for `O=C(Nc1nc2ccccc2s1)c1cccnc1`, > 80 µM (inactive); that for `O=C(Nc1nc2c(F)cc(F)cc2s1)c1ccccn1`, > 80 µM (inactive).

For `O=C(Nc1ccc(S(=O)(=O)N2CCC(O)CC2)cc1)c1ccc([N+](=O)[O-])o1`, the EC50 was > 80 µM (inactive). For `O=C(Nc1ccc(S(=O)(=O)C2CCCCC2)cc1)c1ccc([N+](=O)[O-])o1` the value was > 80 µM (inactive). For `O=C(Nc1nc2c(Cl)cc(Cl)cc2s1)c1ccccn1` the value was > 80 µM (inactive); for `O=C(Nc1nc2c(F)cc(F)cc2s1)c1ccncc1`, > 80 µM (inactive). For `O=C(Nc1nc2c(F)cccc2s1)c1ccccn1` the value was > 80 µM (inactive). Regarding `O=C(Nc1ccc(S(=O)(=O)N2CCOCC2)cc1)c1ccc([N+](=O)[O-])cc1`, the EC50 was > 80 µM (inactive).

As for `O=C(Nc1nc2c(F)cc(F)cc2s1)c1cccnc1`, the EC50 is > 80 µM (inactive).
